Screens as filed in PubChem.
Arr AP2 block – human beta-arrestin and AP2 interaction inhibition | FITC-arrestin peptide / GST-AP2 beads, flow cytometry; AP2 beta2 appendage carries R879A mutation | inhibition, % at 10 µM | 340,000 compounds, 0.31% hits | AID 504490;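 active = inhibition above a set limit, near 3 SD of compounds lacking own fluorescence, cut at about 54% in these data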
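Material – AP2 appendage R879A on GSH beads · Buffer or medium – PBS with 0.05% Tween 20 and 0.1% BSA · Probe or stimulus – fluorescein-tagged arrestin peptide at 50 nM final · Incubation – compound with beads 12 min RT, then probe 1 h RT · Detection – high-throughput flow cytometry of beads, ex 488, em 535 nm · Evaluation – percent response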
VLA-4 inh – inhibition in a human VLA-4 binding assay; VLA-4 expressing cells, ligand binding flow cytometry; P13612; 330,000 compounds, 0.2% hits; inhibition, % (about 7 µM as worked out from the volumes in the protocol); in the data active = inhibition above about 50%
Target sequence (P13612 whole entry, looked up): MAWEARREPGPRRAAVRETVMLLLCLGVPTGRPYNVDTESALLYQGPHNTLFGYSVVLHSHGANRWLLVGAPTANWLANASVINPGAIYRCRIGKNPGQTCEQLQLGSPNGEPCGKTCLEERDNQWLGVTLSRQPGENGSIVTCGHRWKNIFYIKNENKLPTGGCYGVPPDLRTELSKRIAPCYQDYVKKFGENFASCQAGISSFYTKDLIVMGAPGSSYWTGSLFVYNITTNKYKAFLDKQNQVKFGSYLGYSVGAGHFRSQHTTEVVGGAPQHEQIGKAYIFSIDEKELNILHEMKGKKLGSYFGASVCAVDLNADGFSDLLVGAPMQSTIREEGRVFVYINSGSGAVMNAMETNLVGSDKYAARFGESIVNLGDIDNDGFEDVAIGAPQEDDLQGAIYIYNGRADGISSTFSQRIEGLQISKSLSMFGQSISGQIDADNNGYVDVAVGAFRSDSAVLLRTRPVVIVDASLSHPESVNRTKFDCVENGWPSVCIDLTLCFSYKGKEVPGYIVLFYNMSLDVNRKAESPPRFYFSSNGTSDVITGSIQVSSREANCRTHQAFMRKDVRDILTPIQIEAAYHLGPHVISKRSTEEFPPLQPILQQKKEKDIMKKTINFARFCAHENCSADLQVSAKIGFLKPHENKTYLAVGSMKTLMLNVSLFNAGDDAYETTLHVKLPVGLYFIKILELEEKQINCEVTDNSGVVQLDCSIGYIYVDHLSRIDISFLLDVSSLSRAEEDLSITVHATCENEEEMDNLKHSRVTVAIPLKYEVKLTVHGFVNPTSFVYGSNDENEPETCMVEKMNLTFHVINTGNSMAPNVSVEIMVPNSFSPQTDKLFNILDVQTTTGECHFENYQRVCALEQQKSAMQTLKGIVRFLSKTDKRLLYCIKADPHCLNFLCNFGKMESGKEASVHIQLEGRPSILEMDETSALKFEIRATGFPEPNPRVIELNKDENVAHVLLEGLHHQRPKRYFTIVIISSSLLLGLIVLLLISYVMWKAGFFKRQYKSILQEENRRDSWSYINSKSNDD
GASC-1 inh – inhibitors of human GASC-1 (JMJD2C) demethylase. Q9H3R0. GST-JMJD2C(1-420) H3K9me3 demethylation, DELFIA europium. inhibition, % at 2.35 µM. 330,000 compounds, 0.069% hits. AID 2099;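 active = more than half of a compound's replicate wells show inhibition beyond 50%, single wells judged on their own value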;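 also: signal counts dimethyl H3K9 product captured on neutravidin plate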
p-CIP stab down – lowers stability of the mouse p/CIP coactivator protein | Q05BA5 | F442A p/CIP-EGFP cells, EGFP fluorescence, 16 h | decrease of EGFP signal, % at 10 µM | 290,000 compounds, 0.01% hits;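 active = EGFP signal decrease of at least 30% at 10 µM or well 3 SD below plate mean, unless failing retest; inactive = the rest, including hits failing retest or dose response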
VLA-4 allo CP – confirmation of allosteric modulators of human VLA-4 integrin; shares compounds with VLA-4 inh; inhibition, % at 6.7 µM; 1,300 compounds, 2% hits; U937 cells, HUTS-21 LIBS mAb binding, flow cytometry; LDV ligand present at threefold Kd; AID 2813; in the data active = inhibition above about 40%
Large screens that a line does not name were inactive (follow-up assays come after a bar, where shown). In the library only some 0.57% were active in any assay of this set; here they are far more common.

CC1CCC(NC(=O)N(CCCl)N=O)CC1 (stereo not drawn)	VLA-4 inh 65 (no result: p-CIP stab down) | VLA-4 allo CP inactive
CC[C@@H]1C=C(C(=O)O)[C@H](c2cccc(C)c2)N1S(=O)(=O)c1ccc(C)cc1	none (no result: GASC-1 inh, p-CIP stab down) | VLA-4 allo CP inactive
COc1ccc2nc(NC(=O)CSCc3c(C)noc3C)sc2c1	none (no result: p-CIP stab down)
CCC(C(=O)OCC(=O)Nc1c(C)n(C)n(-c2ccccc2)c1=O)c1ccccc1 (stereo not drawn)	none | VLA-4 allo CP inactive
COc1cc(C(=O)OCC(=O)Nc2c(F)c(F)c(F)c(F)c2F)cc(OC)c1OC	none | VLA-4 allo CP inactive
COc1ccc(C(=O)OCC(=O)Nc2cc(C)c(C)cc2[N+](=O)[O-])cc1	VLA-4 inh 53.8 | VLA-4 allo CP inactive
CCC(c1nnnn1Cc1ccccc1)N1CCN(c2ccccc2)CC1 (stereo not drawn)	none
CC(=O)Nc1cccc(OC(=O)COc2ccc(Br)cc2)c1	none
CCCCOc1ccc(C(=O)OCC(=O)Nc2cc(C)c(C)cc2[N+](=O)[O-])cc1	none
CC[C@]12c3[nH]c4ccc(Cl)cc4c3CCN1C(=O)[C@@H](CC(=O)NCc1ccco1)C[C@@H]2C(=O)N1CCN(C(=O)C2CC2)CC1	none (no result: VLA-4 inh, GASC-1 inh, p-CIP stab down)
O=C(Cn1c(=O)oc2ccccc21)Nc1ccc(Br)cc1	none | VLA-4 allo CP inactive
O=C(COC(=O)c1c(F)cccc1Cl)NC1CCCC1	none
Cc1cccc(NC(=O)Cn2c(=O)oc3ccccc32)n1	none
O=C(Cn1c(=O)oc2ccccc21)Nc1ccc(Cl)cc1Cl	none | VLA-4 allo CP inactive
COC(=O)C1=C(NC(=O)COc2ccc3ccccc3c2)CCS1	none | VLA-4 allo CP inactive
COc1ccc(C(=O)NC2CCCc3c2cnn3-c2ccc(C)c(C)c2)c(OC)c1OC (stereo not drawn)	none
O=C(Cn1c(=O)oc2ccccc21)NCCc1ccccc1	none | VLA-4 allo CP inactive
O=C(O)c1ccc(N/N=C/c2cccc3cccnc23)cc1	none
COC(=O)[C@]1(Cc2ccccc2)N[C@H](CN(C)C(=O)c2ccc(C(C)(C)C)cc2)[C@@H]2C(=O)N(Cc3ccccc3)C(=O)[C@@H]21	none (no result: GASC-1 inh, p-CIP stab down) | VLA-4 allo CP inactive
Cc1ccc(C(=O)CC2(O)C(=O)Nc3ccccc32)s1 (stereo not drawn)	VLA-4 inh 57.9 | VLA-4 allo CP inactive
CCCS(=O)(=O)N1CCC(C(=O)NC2CCC(C)CC2)CC1 (stereo not drawn)	VLA-4 inh 93 | VLA-4 allo CP inactive
Cc1ccn2c(-c3csc(NCc4ccco4)n3)c(C)nc2c1	none
C[C@H]([C@H](O)c1ccccc1)N(C)C(=O)CN	VLA-4 inh 51 (no result: GASC-1 inh) | VLA-4 allo CP inactive
O=C(COC(=O)c1ccc(Cl)cc1)NCC1CCCCC1	none (no result: p-CIP stab down) | VLA-4 allo CP inactive
COC(=O)Nc1ccc(S(=O)(=O)N2CCCc3cccc(O)c32)cc1	none
COc1ccc(C(=O)N2CCC(C(=O)Nc3ccccc3C)CC2)cc1OC	none
CN(C)CCCn1c(SCC(=O)N2c3ccccc3Sc3ccccc32)nc2ccccc2c1=O	VLA-4 inh 53 | VLA-4 allo CP inactive
CCOC(=O)CNC(=O)c1ccc2[nH]c3ccccc3c2c1	none | VLA-4 allo CP inactive
C[C@H](Cc1ccccc1)Nc1ncnc2c1ncn2[C@@H]1O[C@H](CO)[C@@H](O)[C@H]1O	VLA-4 inh 59 (no result: GASC-1 inh, p-CIP stab down) | VLA-4 allo CP inactive
CC[C@@]1(C(=O)OC)N[C@H](CN(C)C(=O)c2ccc(C(C)(C)C)cc2)[C@@H]2C(=O)N(Cc3ccccc3)C(=O)[C@@H]21	none (no result: GASC-1 inh, p-CIP stab down)
COCC(=O)NCc1ccc2c(c1)OCO2	VLA-4 inh 53 | VLA-4 allo CP inactive
Cc1ccc2oc(C(=O)N(Cc3ccncc3)CC3CCCO3)c(C)c2c1 (stereo not drawn)	none
COc1ccc(CNC(=O)c2ccc(C(C)C)cc2)cc1	none
COc1ccccc1CN1CC(C(=O)NCCc2ncccc2C)CCC1=O (stereo not drawn)	none (no result: VLA-4 inh)
O=C(c1cc2nc(-c3ccc(Cl)cc3)cc(C(F)(F)F)n2n1)N1CCOCC1	none | VLA-4 allo CP inactive
O=C(NCc1ccccc1OC(F)(F)F)C1CCC(=O)N(Cc2cccc(F)c2)C1 (stereo not drawn)	none
Cc1c(NC(=O)c2ccc(Cl)c(S(=O)(=O)N3CCOCC3)c2)c(=O)n(-c2ccccc2)n1C	none | VLA-4 allo CP inactive
O=C(Nc1ccc(F)cc1F)N1CCN(CCc2ccccc2)CC1	none
CCN(CC)S(=O)(=O)c1ccc(N2CCOCC2)c(NC(=O)c2cccc3ccccc23)c1	none
CS(=O)(=O)c1cccc(C(=O)NCc2ccc(F)cc2)c1	VLA-4 inh 93 | VLA-4 allo CP inactive
FC(F)(F)c1cccc(NC(=S)Nc2ccc(Cl)cc2Cl)c1	VLA-4 inh 90 | VLA-4 allo CP inactive
COC(=O)c1ccc(N2CCN(c3ccccc3)CC2)c(N)c1	none | VLA-4 allo CP inactive
CCOCCCNC(=O)/C(C#N)=C/c1cc(Br)c(O)c(Br)c1	none (no result: VLA-4 inh) | VLA-4 allo CP inactive
O=C(Nc1ccc(F)cc1F)N1CCN(C/C=C/c2ccccc2)CC1	VLA-4 inh 55 | VLA-4 allo CP inactive
O=C(CSc1nnnn1C1CCCCC1)NCc1ccccc1	none
C(=Nc1ccc(Nc2ccccc2)cc1)c1ccc2ccccc2c1	none
CC(=O)c1ccc(NC(=O)COC(=O)C2CCN(S(=O)(=O)c3cccs3)CC2)cc1	none (no result: VLA-4 inh, GASC-1 inh, p-CIP stab down)
COc1c2occc2c(OC)c2c(=O)cc(C)oc12	VLA-4 inh 50.9 | VLA-4 allo CP inactive
COc1c2ccoc2cc2oc(C)cc(=O)c12	none (no result: p-CIP stab down)
Cc1cc(NC(=O)CSc2nncc(=O)n2N)no1	none
CC(C)CCN1CC(C(=O)NC(C)C)CC1=O (stereo not drawn)	none (no result: GASC-1 inh)
COC(=O)c1ccc2nc(NC(=O)CN3C(=O)CCC3=O)sc2c1	none
COC(=O)Nc1ccc(S(=O)(=O)N2CCCc3ccccc32)cc1	VLA-4 inh 79 | VLA-4 allo CP inactive
Cc1noc(C)c1C(=O)OCC(=O)Nc1cc(S(=O)(=O)N2CCOCC2)ccc1Cl	none (no result: Arr AP2 block)
CCCNC(=O)COC(=O)c1ccccc1OCC(=O)Nc1ccc(Br)cc1	none
Cc1ccc(S(=O)(=O)N2[C@@H](c3cccc(C)c3)C(C(=O)O)=C[C@H]2CC2CCCC2)cc1	none (no result: p-CIP stab down) | VLA-4 allo CP inactive
COc1ccccc1CNC(=O)CS(=O)(=O)c1ccccc1	none
C=CCNC(=O)c1ccccc1NC(=O)COc1ccccc1	VLA-4 inh 54 | VLA-4 allo CP inactive
COc1ccc(-c2noc(CCC(=O)NCCCN3CCC(Cc4ccccc4)CC3)n2)cc1	none
O=C(Nc1ccccc1Cl)c1cc(S(=O)(=O)N2CCCCC2)ccc1N1CCOCC1	none | VLA-4 allo CP inactive
CCn1c(C)c2c(C)nnc(C)c2c1C	none
COC(=O)c1ccccc1NC(=O)C1CCN(C(=O)c2cc(OC)c(OC)c(OC)c2)CC1	none | VLA-4 allo CP inactive
COc1ccc(-n2c(=O)[nH]cc(C(=O)Nc3ccccc3)c2=O)cc1	VLA-4 inh 55 | VLA-4 allo CP inactive
S=C(NCCCc1ccccc1)Nc1ccccc1Cl	VLA-4 inh 50 | VLA-4 allo CP inactive
CC(C)Cn1cnc2c(c(-c3ccccc3)c(-c3ccccc3)n2Cc2ccco2)c1=N	none
O=C(c1cccc2ccccc12)C1CCCN(C(=O)CCc2cnccn2)C1 (stereo not drawn)	none
CC(=O)c1ccc(NC(=O)COC(=O)Cn2cnc3ccccc32)cc1	none (no result: p-CIP stab down)
Cc1cc(C(=O)CN2CCCC(C)C2)c(C)n1-c1ccc(F)cc1 (stereo not drawn)	none | VLA-4 allo CP inactive
O=C(COC(=O)c1ccc(F)cc1)NCC1CCCCC1	VLA-4 inh 50.8 (no result: p-CIP stab down) | VLA-4 allo CP inactive
Cc1ccc(C(=O)COC(=O)COc2ccccc2[N+](=O)[O-])s1	none (no result: p-CIP stab down)
